Hits are enriched below; roughly 4.8% of the tested compounds scored in any of these assays.
NALP1 inh – blocks the NALP1 inflammasome reconstituted in yeast; S. cerevisiae NALP1/ASC/caspase-1 growth, X-gal OD620, 72 h; inhibition, % at 10 µM; hit rate 0.61% among 280,000; AID 2071; in the data active means inhibition mostly above about 24%, no sharp cut-off; inactive means mostly below about 32%
NALP3 yeast inh – inhibitors of NALP3 inflammasome in yeast; AID 2825; hit rate 0.39% among 330,000; inhibition, % at 10 µM; Yeast reconstituted NLRP3/ASC/caspase-1, beta-gal luminescence, 24 h;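 active means inhibition of 50% or more; inactive means inhibition below 50%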
Calb FLC – affects C. albicans growth with fluconazole; growth inhibition, % (no concentration beside the values); C. albicans CaCi-2 + fluconazole, Alamar Blue growth, 48 h; AID 1979; hit rate 0.57% among 300,000;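 active means growth inhibition above about 58% in most replicates, limit read from the data, passing the limit was not always enough; inconclusive means exactly half the replicates above a set limit; inactive means most replicates below a set limit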;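 further: all wells also contain fluconazole at 8 µg/ml as a sub-toxic cotreatment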
ATG4B inhibitor – ATG4B (human) cysteine protease inhibition; ATG4B cleavage of LC3-PLA2, NBD-HPC fluorescence, 1 h; inhibition, % at 8.33 µM; hit rate 0.51% among 340,000; in the data active means inhibition above about 40%
UCH37 DUB inh – blocks the human deubiquitinase UCH37. purified proteasome/UCH37, Ub-AMC cleavage fluorescence. inhibition, % (test concentration not listed). hit rate 0.33% among 330,000;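 active means mean inhibition over replicate wells above about 20%, limit read from the data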
Target sequence (Q9Y5K5 whole entry, looked up): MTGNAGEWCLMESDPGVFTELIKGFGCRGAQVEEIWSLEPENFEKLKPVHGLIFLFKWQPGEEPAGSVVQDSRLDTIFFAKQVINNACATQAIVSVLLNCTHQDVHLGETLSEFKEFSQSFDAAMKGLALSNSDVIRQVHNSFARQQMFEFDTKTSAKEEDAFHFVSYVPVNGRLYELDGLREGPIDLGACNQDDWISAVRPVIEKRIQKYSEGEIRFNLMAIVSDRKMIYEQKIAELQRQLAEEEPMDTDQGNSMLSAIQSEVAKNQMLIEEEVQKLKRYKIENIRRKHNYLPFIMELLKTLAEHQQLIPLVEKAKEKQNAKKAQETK
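Material: Human UCH37 enzyme supplied as purified proteasome complex | Schedule: 30 min preincubation with enzyme, 25 min cleavage at room temperature | Detection: AMC fluorescence 355/460 nm | Measure: % inhibition of Ub-AMC cleavage fluorescence | Controls: Wells without proteasome as full block, compound-free enzyme plus substrate as uninhibited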
ALR inh – inhibitors of human sulfhydryl oxidase ALR; purified ALR, DTT oxidation, H2O2 HRP-luminol luminescence; inhibition, % (no concentration beside the values); hit rate 3.8% among 290,000;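 active means mean replicate inhibition above about 79%, with every replicate also reaching it, limit read from the data; inconclusive means only one of the two criteria met; inactive means mean below limit and not every replicate reaching it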
Target sequence (P55789 whole entry, looked up): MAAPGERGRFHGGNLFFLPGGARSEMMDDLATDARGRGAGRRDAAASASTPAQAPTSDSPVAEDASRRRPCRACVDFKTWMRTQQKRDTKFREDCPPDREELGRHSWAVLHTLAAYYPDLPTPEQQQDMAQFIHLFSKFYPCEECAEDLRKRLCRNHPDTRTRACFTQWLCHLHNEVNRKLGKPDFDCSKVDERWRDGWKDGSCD
Hits are given with their value.

Screening COC(=O)c1cc(NC(=O)CSC2=NCCS2)cc(C(=O)OC)c1 returned NALP1 inh inactive, NALP3 yeast inh inactive, Calb FLC inactive, ATG4B inhibitor inactive, UCH37 DUB inh inactive and ALR inh 98.2.
`COc1ccc(C=Nn2c(C)cc(C)c(C(N)=O)c2=O)cc1` gave UCH37 DUB inh inactive.
For Cc1ccc(S(=O)(=O)N=CN(C)C)cc1 the results were UCH37 DUB inh inactive.
CCOC(=O)c1sc(SC)c2c1CCCC2=NOC was read as UCH37 DUB inh inactive.
Screening COc1ccccc1N/C=C/c1onc(C)c1[N+](=O)[O-] returned NALP1 inh inactive, NALP3 yeast inh inactive, Calb FLC inactive, ATG4B inhibitor inactive, UCH37 DUB inh inactive and ALR inh inactive.
`CCc1ccc(-c2nc(CS(=O)CC(=O)O)c(C)o2)cc1` (centres undefined) gave NALP3 yeast inh inactive, Calb FLC inactive, ATG4B inhibitor inactive, UCH37 DUB inh inactive and ALR inh 99.
For COc1ccc(OCC(=O)NN=Cc2cccc3cccnc23)cc1 the results were UCH37 DUB inh inactive.
Screening COc1cc(/C=C/C(=O)OCC(=O)NC(=O)NC(C)C)ccc1O returned NALP1 inh inactive, NALP3 yeast inh inactive, Calb FLC inactive, ATG4B inhibitor inactive, UCH37 DUB inh inactive and ALR inh 99.
O=C(CSc1nnc(-c2ccco2)n1Cc1ccccc1)OC1CCCCC1 was read as NALP1 inh inactive, NALP3 yeast inh inactive, Calb FLC 97, ATG4B inhibitor inactive, UCH37 DUB inh inactive and ALR inh inactive.
O=C(COc1ccccc1)N/N=C/c1sc(=O)n(Cc2cccc(C(=O)O)c2)c1Cl was read as NALP1 inh inactive, NALP3 yeast inh inactive, Calb FLC inactive, ATG4B inhibitor inactive and ALR inh 96.2.
CN(C)C=Nc1c(C#N)cnn1-c1ncnc2sc(-c3ccccc3)cc12 was read as UCH37 DUB inh inactive.
For Cc1cc(SCc2ccccc2C)nc(=O)[nH]1 the results were NALP1 inh inactive, NALP3 yeast inh inactive, Calb FLC inactive, ATG4B inhibitor inactive, UCH37 DUB inh inactive and ALR inh inactive.
Screening COCCn1nnnc1C(c1ccccc1)N1CCN(c2ccccc2)CC1 (centres undefined) returned NALP1 inh inactive, NALP3 yeast inh inactive, Calb FLC inactive, ATG4B inhibitor inactive, UCH37 DUB inh inactive and ALR inh 97.
Cn1c(=O)[nH]c(NCCc2ccc(O)cc2)c([N+](=O)[O-])c1=O was read as NALP3 yeast inh inactive, Calb FLC inactive, ATG4B inhibitor inactive, UCH37 DUB inh inactive and ALR inh 81.
For O=C(C1CC1)N1CCN=C1SCc1ccccc1 the results were NALP1 inh inactive, NALP3 yeast inh inactive, Calb FLC inactive, ATG4B inhibitor inactive, UCH37 DUB inh inactive and ALR inh inactive.
CN(C)c1ccc(/C=N/NC(=O)c2sccc2-n2cccc2)cc1 was read as NALP1 inh inactive, NALP3 yeast inh inactive, Calb FLC inactive, ATG4B inhibitor inactive and ALR inh 99.
`O=C(NNc1ccc(Cl)cc1)c1cccs1` gave NALP1 inh inactive, NALP3 yeast inh inactive, Calb FLC 82, ATG4B inhibitor inactive and ALR inh inactive.
Screening COc1ccc(C(C2C(=O)CC(C)(C)CC2=O)C2C(=O)CC(C)(C)CC2=O)cc1CO returned NALP1 inh inactive, NALP3 yeast inh inactive, Calb FLC inactive, ATG4B inhibitor inactive, UCH37 DUB inh inactive and ALR inh 96.
CCOC(=O)c1c(N)sc(C(=O)N2CCCC(C(N)=O)C2)c1C (centres undefined) was read as NALP3 yeast inh inactive, Calb FLC inactive, ATG4B inhibitor inactive and ALR inh inactive.
Screening O=C(NC1CCCC1)C1CCCN(S(=O)(=O)c2cnc[nH]2)C1 (centres undefined) returned NALP1 inh inactive, NALP3 yeast inh inactive, Calb FLC inactive, ATG4B inhibitor inactive, UCH37 DUB inh inactive and ALR inh 96.
`CCn1c(C)nc2cc(C(=O)NNC(=S)Nc3ccc(Cl)cc3Cl)ccc21` gave NALP1 inh inactive, NALP3 yeast inh inactive, Calb FLC 95, ATG4B inhibitor inactive and UCH37 DUB inh inactive.
Cc1cccc(C=NNC(=O)c2ccc(Cl)cc2)c1O was read as UCH37 DUB inh inactive.
Screening c1ccc2c(CNc3ccc(CNc4ncn[nH]4)cc3)cccc2c1 returned NALP1 inh inactive, NALP3 yeast inh inactive, Calb FLC inactive, ATG4B inhibitor inactive, UCH37 DUB inh inactive and ALR inh inactive.
`O=C(Cn1cnc2c(nnn2Cc2ccccc2F)c1=O)OCc1ccccc1` gave NALP1 inh 26, NALP3 yeast inh inactive, Calb FLC inactive, ATG4B inhibitor inactive, UCH37 DUB inh inactive and ALR inh inactive.
`NC(=NOC(=O)c1ccccc1Cl)c1nonc1N` gave UCH37 DUB inh inactive.
`Cc1ccnc(NC(c2ccccn2)c2c(C)[nH]c3ccccc23)c1` (centres undefined) gave NALP1 inh inactive, NALP3 yeast inh inactive, Calb FLC inactive, ATG4B inhibitor inactive, UCH37 DUB inh inactive and ALR inh 98.
COCCNc1nc(-c2ccc(OC)cc2)c(-c2ccc(OC)cc2)s1 was read as NALP1 inh 35, NALP3 yeast inh inactive, Calb FLC inactive, ATG4B inhibitor inactive, UCH37 DUB inh inactive and ALR inh 94.
Cc1cc(C)n(CC(=O)NN=Cc2ccc(C)o2)n1 was read as UCH37 DUB inh inactive.
For Cc1ccc2nc(SCC(=O)NN=Cc3ccco3)cc(C)c2c1 the results were UCH37 DUB inh inactive.
`C=CCOc1ccc(C(CC)=NO)cc1OC` gave UCH37 DUB inh inactive.
`COc1cccc(-c2nc(CS(=O)(=O)CC(=O)NC3CCC(C)CC3)c(C)o2)c1` (centres undefined) gave NALP1 inh inactive, NALP3 yeast inh inactive, Calb FLC inactive, ATG4B inhibitor inactive, UCH37 DUB inh inactive and ALR inh inactive.
COc1cccc(NC(=O)CSc2nnc(Cc3ccc(C)cc3)c(=O)n2N)c1 was read as NALP3 yeast inh inactive, Calb FLC inactive, ATG4B inhibitor inactive, UCH37 DUB inh inactive and ALR inh 98.5.
Screening CC1CCN(C(=O)CSCC(=O)Nc2nc(-c3cccs3)cs2)CC1 returned NALP1 inh inactive, NALP3 yeast inh inactive, Calb FLC inactive, ATG4B inhibitor inactive, UCH37 DUB inh inactive and ALR inh 98.5.
For CCOC(=O)c1ccc(N=C2NC(=O)CS2)cc1 the results were NALP1 inh inactive, NALP3 yeast inh inactive, Calb FLC inactive, ATG4B inhibitor inactive, UCH37 DUB inh inactive and ALR inh 98.
For Cc1ccc2nc(CSc3nnc(Nc4ccccc4F)s3)cc(=O)n2c1 the results were NALP1 inh inactive, NALP3 yeast inh inactive, Calb FLC inactive, ATG4B inhibitor inactive, UCH37 DUB inh inactive and ALR inh inactive.

Source: PubChem
